# Experimental data taken from ChEMBL document CHEMBL2203196, “Synthesis, antiproliferative and apoptotic activities of N-(6(4)-indazolyl)-benzenesulfonamide derivatives as potential anticancer agents” (Eur J Med Chem, 2012).
# Activity calls are given as the source filed them. The rule behind the calls is not given here.
# Key:
# [1] = test system: A549; test: Cytotoxicity against human A549 cells after 72 hrs by MTT assay; type: functional, cell-based; details: A549, 72 h
# Summary of the method: (§1)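 Cells plated at 900–1800/well for exponential growth, centrifuged 275 g 2 min, left 6–8 h, then exposed 72 h to at least 5 concentrations (1:10 serial dilutions) in duplicate; MTT read-out; IC₅₀ from single concentration–response curves; mean ± SD of 3–9 experiments.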
# [2] = test system: A2780; test: Cytotoxicity against human A2780 cells after 72 hrs by MTT assay; type: functional, cell-based; details: A2780, 72 h; summary of the method: as §1
# [3] = test system: P388; test: Cytotoxicity against mouse P388 cells after 72 hrs by MTT assay; type: functional, cell-based; details: P388, 72 h; summary of the method: as §1
# [4] = test system: A2780; test: Upregulation of Bax expression in human A2780 cells at IC50 after 48 hrs by Western blot analysis; type: functional, cell-based
# Summary of the method: (§2)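 A2780 cells treated at IC₅₀ and harvested at 24, 48, 72 h; lysed 30 min at 4 °C in 1% Triton X-100, 0.15 M NaCl, 10 mM Tris pH 7.4 with protease inhibitors; Bradford protein assay; 50 µg protein resolved on 12% SDS-PAGE, transferred to nitrocellulose, Ponceau S loading check, blocked overnight 2% BSA in TBST at 4 °C, probed for p53 or bax.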
# [5] = test system: P388; test: Induction of apoptosis in mouse P388 cells assessed as change in nuclear morphology at 0.97 to 957 uM after 3 days by DAPI staining-based fluorescence microscopy relative to control; type: functional
# Summary of the method: (§3)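 Cells plated at 5000–10000/well, left 6–8 h, then treated at MTT-derived IC₅₀ or IC₉₀; washed in cold PBS, fixed in 70% ethanol at 4 °C, stained with DAPI just before microscopy; percent apoptotic segmented nuclei scored against untreated controls; mean ± SD of 4–6 data.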
# [6] = test system: A2780; test: Cell cycle arrest in human A2780 cells assessed as cells with > 4n chromosomes at 6.8 to 102.3 uM after 72 hrs by propidium iodide staining-based FACS flow cytometry; type: functional
# [7] = test system: A2780; test: Cell cycle arrest in human A2780 cells assessed as accumulation at G0/G1 phase at 6.8 to 102.3 uM after 72 hrs by propidium iodide staining-based FACS flow cytometry (reference value: 51 +/- 6.2 %); type: functional
# [8] = test system: A2780; test: Cell cycle arrest in human A2780 cells assessed as accumulation at G0/G1 phase at IC50 after 72 hrs by propidium iodide staining-based FACS flow cytometry (reference value: 51 +/- 6.2 %); type: functional
# [9] = test system: A2780; test: Cell cycle arrest in human A2780 cells assessed as accumulation at G2/M phase at IC50 after 72 hrs by propidium iodide staining-based FACS flow cytometry (reference value: 23.1 +/- 2.5 %); type: functional
# [10] = test system: A2780; test: Induction of apoptosis in human A2780 cells assessed as change in nuclear morphology at > 200 uM after 3 days by DAPI staining-based fluorescence microscopy relative to control; type: functional; summary of the method: as §3
# [11] = test system: A2780; test: Cell cycle arrest in human A2780 cells assessed as accumulation at G2/M phase at 6.8 to 102.3 uM after 72 hrs by propidium iodide staining-based FACS flow cytometry (reference value: 23.1 +/- 2.5 %); type: functional
# [12] = test system: A2780; test: Cell cycle arrest in human A2780 cells assessed as accumulation at S phase at 6.8 to 102.3 uM after 72 hrs by propidium iodide staining-based FACS flow cytometry (reference value: 25.9 +/- 4.7 %); type: functional
# [13] = test system: A549; test: Induction of apoptosis in human A549 cells assessed as change in nuclear morphology at 0.97 to 957 uM after 3 days by DAPI staining-based fluorescence microscopy relative to control; type: functional; summary of the method: as §3
# [14] = test system: A2780; test: Cell cycle arrest in human A2780 cells assessed as accumulation at S phase at IC50 after 72 hrs by propidium iodide staining-based FACS flow cytometry (reference value: 25.9 +/- 4.7 %); type: functional
# [15] = test system: A549; test: Induction of apoptosis in human A549 cells assessed as change in nuclear morphology at IC50 after 3 days by DAPI staining-based fluorescence microscopy relative to control; type: functional; summary of the method: as §3
# [16] = test system: A2780; test: Induction of apoptosis in human A2780 cells assessed as change in nuclear morphology at IC50 after 3 days by DAPI staining-based fluorescence microscopy relative to control; type: functional; summary of the method: as §3
# [17] = test system: P388; test: Induction of apoptosis in mouse P388 cells assessed as change in nuclear morphology at IC50 after 3 days by DAPI staining-based fluorescence microscopy relative to control; type: functional; summary of the method: as §3
# [18] = test system: A2780; test: Upregulation of p53 expression in human A2780 cells at IC50 after 24 hrs by Western blot analysis; type: functional, cell-based; summary of the method: as §2
# [19] = test system: A2780; test: Induction of apoptosis in human A2780 cells assessed as change in nuclear morphology at 0.97 to 957 uM after 3 days by DAPI staining-based fluorescence microscopy relative to control; type: functional; summary of the method: as §3
# [20] = test system: A549; test: Induction of apoptosis in human A549 cells assessed as change in nuclear morphology at > 200 uM after 3 days by DAPI staining-based fluorescence microscopy relative to control; type: functional; summary of the method: as §3
Structure (SMILES),IC50 [1] [µM],IC50 [2] [µM],IC50 [3] [µM],Activity [4],Activity [5] [%],Activity [6] [%],Activity [7] [%],Activity [8] [%],Activity [9] [%],Activity [10] [%],Activity [11] [%],Activity [12] [%],Activity [13] [%],Activity [14] [%],Activity [15] [%],Activity [16] [%],Activity [17] [%],Activity [18],Activity [19] [%],Activity [20] [%]
Cc1ccc(S(=O)(=O)Nc2ccc3c(Br)nn(S(=O)(=O)c4ccc(C)cc4)c3c2)cc1,104,74.7,51.3,–,–,–,–,–,–,–,–,–,–,–,–,–,–,–,–,–
CCOc1ccc(NS(=O)(=O)c2ccc(C)cc2)c2cn[nH]c12,58.5,55.1,43.5,–,–,–,–,–,–,–,–,–,–,–,–,–,–,–,–,–
Cc1ccc(S(=O)(=O)Nc2ccc3c[nH]nc3c2)cc1,> 100,86.6,71.3,–,–,–,–,–,–,–,–,–,–,–,–,–,–,–,–,–
C=CCn1ncc2c(NS(=O)(=O)c3ccc(C)cc3)ccc(OCC)c21,100,61.6,51.8,–,–,–,–,–,–,–,–,–,–,–,–,–,–,–,–,–
C=CCn1cc2ccc(NS(=O)(=O)c3ccc(C)cc3)c(OCC)c2n1,> 100,> 100,68.9,–,–,–,–,–,–,–,–,–,–,–,–,–,–,–,–,–
CCOc1ccc(NS(=O)(=O)c2ccc(C)cc2)c2[nH]ncc12,25.1,8,5.7,Active,56,11.6,8.9,53.7,33.7,27,71.4,8.2,24.9,12.6,18.8,12.5,19,Active,–,–
CCOc1ccc(NS(=O)(=O)c2ccc(C)cc2)c2c(Br)n[nH]c12,17.5,10.5,5.21,Active,87.5,8.1,10.2,61.5,24.3,–,71.5,10.3,32.3,14.2,2.8,12.8,9.8,Active,34.3,–
Cc1ccc(S(=O)(=O)Nc2cccc3c2cnn3C)cc1,6.88,6.62,3.4,inactive,91.3,6.8,9.1,65,23.7,24,69.2,15,–,11.3,28,7.3,37.3,Active,–,41.2
Cc1ccc(S(=O)(=O)Nc2cccc3[nH]nc(Br)c23)cc1,82.4,70.9,53.9,–,–,–,–,–,–,–,–,–,–,–,–,–,–,–,–,–
Cc1ccc(S(=O)(=O)Nc2cccc3[nH]ncc23)cc1,> 100,> 100,85.5,–,–,–,–,–,–,–,–,–,–,–,–,–,–,–,–,–
CCOc1ccc(NS(=O)(=O)c2ccc(OC)cc2)c2c(Cl)n[nH]c12,5.83,1.23,0.58,Active,98,11.3,10.8,62.7,26.9,–,69.6,8.4,64.5,10.4,34.8,23.3,47.3,Active,36.8,–
Cc1ccc(S(=O)(=O)Nc2ccc3c(Br)n[nH]c3c2)cc1,> 100,101,66.6,–,–,–,–,–,–,–,–,–,–,–,–,–,–,–,–,–
COc1ccc(S(=O)(=O)Nc2cccc3[nH]nc(Cl)c23)cc1,1.83,0.86,0.5,Active,74,12.8,9.4,56.1,25.9,–,70.1,7.8,70.8,18,34.3,23.6,11.5,Active,46.6,–
CCOc1ccc(NS(=O)(=O)c2ccc(C)cc2)c2cn(C)nc12,14.4,8.34,4.19,–,94.3,12,9.9,43.5,29.3,51.5,64.5,13.7,–,27.3,22.3,33.5,10.3,–,–,54.3
C=CCn1cc2ccc(NS(=O)(=O)c3ccc(C)cc3)cc2n1,11.9,4.89,4.41,Active,68.7,11.1,10.8,66,24.2,66.5,72.7,5.5,–,9.8,51.2,19.3,30,Active,–,29.2
